# Source: PubChem
# Insulin prom inh – TRM-6 insulin promoter activity inhibition. TRM-6 cells (human fetal islet line), insulin promoter-eGFP reporter, imaging; reporter expression induced with tamoxifen. AID 1273. inhibition, % at 2 µM. 130,000 compounds, 0.9% hits;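 active means inhibition above the mean plus 3 SD, with well images judged a real hit on visual review, cut at about 60% in these data, passing the limit was not always enough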
# NPY-Y2 PAM-ag – potentiates or activates human NPY-Y2 receptor; P49146; cells expressing NPY-Y2, potentiator/agonist read-out; activation, % at 3.6 µM; 220,000 compounds, 0.45% hits; in the data active means activation above about 27%;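 further: cells stimulated with NPY near EC25 plus isoproterenol at EC100; 0% = vehicle plus submaximal agonist and 100% = vehicle plus saturating agonist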
# NPY-Y1 antag – blocks the human neuropeptide Y Y1 receptor; inhibition, % at 3.6 µM; HEK293-CNG Y1 cells, membrane potential fluorescence; NPY at EC95, then isoproterenol; P25929; 200,000 compounds, 1% hits;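 active means inhibition above the campaign mean inhibition of all tested compounds plus 3 SD, cut at about 20% in these data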;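 further: 0% = DMSO wells given NPY plus isoproterenol and 100% = isoproterenol alone without NPY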
# Target sequence (P25929 whole entry, looked up): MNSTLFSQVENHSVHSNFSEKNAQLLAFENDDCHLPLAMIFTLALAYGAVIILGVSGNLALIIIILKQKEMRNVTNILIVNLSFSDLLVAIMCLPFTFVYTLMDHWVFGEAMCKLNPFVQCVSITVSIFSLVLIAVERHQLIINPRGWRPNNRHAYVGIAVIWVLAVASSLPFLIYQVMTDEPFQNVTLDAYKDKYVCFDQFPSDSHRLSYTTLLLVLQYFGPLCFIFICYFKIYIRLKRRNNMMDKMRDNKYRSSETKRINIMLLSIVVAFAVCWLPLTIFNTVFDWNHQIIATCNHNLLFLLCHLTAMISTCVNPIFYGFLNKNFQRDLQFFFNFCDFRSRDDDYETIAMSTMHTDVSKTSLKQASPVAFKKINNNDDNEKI
#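 Material: HEK293 cells with Y1 receptor plus CNG channel; times: compound incubation 1 h at room temperature, readout 45 min post-stimulation; signal: fluorescence, membrane potential probe; read-out basis: fluorescence ratio normalized to % inhibition between controls; benchmarks: full-block control isoproterenol-only wells, zero-block control NPY plus isoproterenol wells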
# RAM inhibit – yeast RAM network inhibition | 190,000 compounds, 1.8% hits | S. cerevisiae dse1pr::URA3 reporter, 5-FOA growth OD615, 2 d; analog-sensitive cbk1-as2 kinase mutant strain | AID 868 | inhibition, % at 50 µM;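 active means inhibition above a set limit, 3 SD over mean compound inhibition, cut at about 8.4% in these data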;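 further: 0% = DMSO-only wells with no growth and 100% = 10 µM 1-NA-PP1 full growth; inhibition rescues growth on 5-FOA so higher OD means more RAM inhibition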
# NPY-Y2 antag – antagonists of human neuropeptide Y receptor Y2. P49146. NPY-Y2 expressing cells, antagonist mode. inhibition, % at 2.7 µM. 140,000 compounds, 0.99% hits; in the data active means inhibition above about 17%;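 further: 0% = vehicle with agonist challenge and 100% = reference antagonist with challenge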
# NPY-Y1 PAM-ag – potentiates or activates human NPY-Y1 receptor; 220,000 compounds, 0.37% hits; activation, % at 3.6 µM; NPY-Y1 expressing cells, potentiator/agonist activation; AID 1304; P25929; in the data active means activation above about 33%, passing the limit was not always enough;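 further: cells stimulated with NPY at EC10 then isoproterenol at EC100; 0% = low agonist plus stimulus and 100% = saturating agonist plus stimulus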
# * = called active by the depositor; x = no result given. Hits are enriched below; roughly 3.8% of the tested compounds scored in any of these assays.
SMILES,Insulin prom inh,NPY-Y2 PAM-ag,NPY-Y1 antag,RAM inhibit,NPY-Y2 antag,NPY-Y1 PAM-ag
Cc1cc(NC2CCCCC2)nc(NCc2ccccc2)n1,-57,-16,23*,0,24*,-34
CCCN(CCC)C(=O)CC(c1ccccc1)c1cc(Br)ccc1O (stereo not given),-57,-1,1,9.2*,4,-6
N#C/C(=C\c1ccncc1)c1nc2c(s1)CCCC2,x,-14,3,1,x,-11
COc1ccccc1C(CCNS(=O)(=O)c1ccc(C)cc1)c1ccco1 (stereo not given),-11,-5,2,10.0*,3,8
Cc1nc(N2CCCCC2)sc1C(=O)c1ccc(Cl)c([N+](=O)[O-])c1,x,47*,-11,6,x,48*
COc1cc(/C=C2/S/C(=N/S(=O)(=O)c3ccccc3)NC2=O)c([N+](=O)[O-])cc1OC,-38,-7,1,9.4*,3,-22
CCOC(=O)Nc1sc(C)nc1-c1ccccc1,x,-14,7,-1,4,9
CCN1CCN(c2cc(=O)n(Cc3ccc(F)cc3)c(=O)[nH]2)CC1,78*,8,-2,1,x,14
COc1ccc(/C=C/C=C2\N=C(SC)SC2=O)cc1,25,2,12,11*,3,2
CC(=O)Oc1c(C)cc(Cl)cc1C(=O)Nc1ccc([N+](=O)[O-])cc1Cl,33,25,16,5,20*,-49
O=C(NCCN1CCN(c2ccccc2)CC1)c1ccc(NC(=O)C2CCCO2)cc1 (stereo not given),24,11,-6,0,-2,0
COc1ccc(NC2=C(c3ccc(OC)cc3)C(=O)c3ccccc32)cc1,9,7,-3,2,-5,-4
c1cc2c3c(cccc3c1)C(N1CCCCC1)=N2,87*,8,2,2,1,-3
CSc1nnc(Cc2sc(-c3ccccc3)nc2-c2ccccc2)o1,55,-16,17,4,4,-42
COc1cc(OC)c(OC)cc1/C=C/C(=O)c1ccc(NS(=O)(=O)c2ccc(C)cc2)cc1,-37,23,1,9.9*,1,12
Cc1onc(-c2ccccc2Cl)c1C(=O)Nc1ncn[nH]1,4,-6,5,1,1,-3
Cc1ccc(C(=O)c2cc([N+](=O)[O-])ccc2N2CCCCC2)cc1C,-81,1,2,10.0*,2,-7
COc1ccccc1OCCCn1cc(C#N)c2ccccc21,-114,-7,0,5,9,-31
O=C(NCCCN1CCN(c2ccccc2F)CC1)C1CCN(S(=O)(=O)N2CCOCC2)CC1,x,4,-1,0,2,5
CC1CCN(S(=O)(=O)c2ccc(NC(=O)CN3CCOCC3)cc2)CC1,-91,7,-2,1,-1,-3
CCC(=O)N(Cc1ccco1)c1nc(-c2ccccc2)cs1,-136,8,10,2,10,-11
CCOc1ccc2nc(SCC(=O)c3ccc(Cl)s3)sc2c1,-23,-45,19,9.8*,5,-31
O=C(CSCCN1C(=O)c2ccccc2C1=O)Nc1ccc2ccccc2c1,x,3,1,9.2*,5,-14
CSC1=N/C(=C\c2ccc(F)cc2)C(=O)S1,-20,9,-2,2,-2,-5
O=C(COc1ccc2ccccc2c1Br)NC(=S)Nc1cccc(CO)c1,17,9,3,4,2,-4
SMILES,Insulin prom inh,NPY-Y2 PAM-ag,NPY-Y1 antag,RAM inhibit,NPY-Y2 antag,NPY-Y1 PAM-ag
CC(=O)OCC(=O)Nc1ccc([N+](=O)[O-])cc1Cl,x,-1,-3,1,x,-10
CCCCn1c(=NC(=O)c2ccco2)c(C(=O)OCC)cc2c(=O)n3ccccc3nc21,36,8,0,3,6,16
CCOC(=O)c1nnn(-c2nonc2N)c1CSc1ccccc1,-14,0,8,0,1,-20
CCOc1cc(/C=C2/C(=O)ON=C2C)ccc1OCc1ccccc1F,31,0,6,7,2,3
C=CCN1C(=O)C(Cc2ccc(F)cc2)S/C1=N/N=C/c1ccco1 (stereo not given),-26,-9,-6,4,0,-27
Cc1ccc2nc(SC(C)C(=O)N3CC(C)OC(C)C3)[nH]c2c1 (stereo not given),x,-11,21*,1,x,12
Cc1cccc(N2CCN(C(=O)C3(S(=O)(=O)c4ccc(Cl)cc4)CC3)CC2)c1C,-53,4,4,8.6*,x,5
CC(C)=CC1C=C(C)C(C)C2C(=O)NNC(=O)C12 (stereo not given),23,4,1,1,4,-35
CCCc1cc(C(N)=O)c(NC(=O)c2ccoc2C)s1,76*,8,-3,3,-1,11
